Data: ChEMBL document CHEMBL1914305, “Synthesis and structure-activity evaluation of isatin-β-thiosemicarbazones with improved selective activity toward multidrug-resistant cells expressing P-glycoprotein” (J Med Chem, 2011)
Values after ≈ are worked out from the molar mass of the structure shown. Active and inactive are the calls of the source. The rule behind the calls is not given here.

Legend:
[1] = Cytotoxicity against vinblastine-selected human KBV1 cells after 72 hrs by MTT assay; format: functional, cell-based; conditions: KB-V1, 72 h
How it was run: (§1)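 Grown in DMEM with 10% FBS. MTT assay: 4000 cells/well, 24 h settling, serial dilutions of drug, 72 h at 37 °C in 5% CO2. MTT in IMDM 4 h, then acidified ethanol 15 min, A570 with 690 nm background. IC50 is the concentration reducing absorbance to 50% of untreated control. Three experiments in triplicate. KB-V1-R comes from KB-V1 grown long-term drug-free.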

[2] = Cytotoxicity against human KB-3-1 cells after 72 hrs by MTT assay; format: functional, cell-based; conditions: KB 3-1, 72 h
How it was run: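 Grown in DMEM with 10% FBS. MTT assay: 4000 cells/well, 24 h settling, serial dilutions of drug, 72 h at 37 °C in 5% CO2. MTT in IMDM 4 h, then acidified ethanol 15 min, A570 with 690 nm background. Three experiments in triplicate. KB-V1-R comes from KB-V1 grown long-term drug-free.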

[3] = Selectivity ratio of IC50 for human KB-3-1 cells to IC50 for human KBV1 cells selected at 1 ug/mL vinblastine; format: functional
How it was run: (§2)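 Selectivity ratio: IC50 in the parental or empty-vector cells divided by IC50 in the P-gp-expressing cells (KB-V1, or ABCB1-transfected LLC-PK1). MTT assay: 4000 cells/well established for 24 h, then 72 h exposure to serially diluted drug at 37 °C, 5% CO2. MTT for 4 h, acidified ethanol lysis, A570 corrected at A690. IC50 is the concentration giving 50% of untreated absorbance, from at least three experiments.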

NCI-H460 [4] = test: Cytotoxicity against ABCG2-expressing human H460 cells at 10 to 20 uM after 72 hrs by MTT assay in presence of ABCG2 substrate 5 uM mitoxantrone; format: functional, cell-based
LLC-PK1 [5] = test: Cytotoxicity against pig LLC-PK1 cells transfected with empty vector after 72 hrs by MTT assay; format: cell-based; conditions: Sus scrofa, LLC-PK1, 72 h
How it was run: (§3)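 LLC-PK1 empty-vector lines grown in M199 with 10% FBS; transfected lines also in 0.5 mg/mL G418. MTT assay: 4000 cells/well for 24 h, then serially diluted drug for 72 h at 37 °C, 5% CO2. MTT 4 h, acidified ethanol, A570 minus 690 nm. IC50 is 50% of untreated absorbance. Triplicate wells, three experiments.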

KB-V1 = test: Cytotoxicity against P-gp expressing human KBV1 cells after 72 hrs by MTT assay in presence of 4 uM P-gp substrate Rh123; format: functional, cell-based
[6] = Cytotoxicity against P-gp expressing human KBV1 revertant cells after 72 hrs by MTT assay; format: functional, cell-based; conditions: KB-V1, 72 h, in the assay text read “P-gp-negative” for “P-gp expressing”; how it was run: as §1
NCI-H460 [7] = test: Cytotoxicity against ABCG2-expressing human H460 cells at 10 uM after 72 hrs by MTT assay; format: functional, cell-based
[8] = Cytotoxicity against P-gp expressing human KBV1 cells after 72 hrs by MTT assay in presence of 100 nM TQR; conditions: KB-V1, 72 h
[9] = Aqueous solubility of the compound; format: physicochemical; conditions: buffer
LLC-PK1 [10] = test: Cytotoxicity against pig LLC-PK1 cells after 72 hrs by MTT assay; format: cell-based; conditions: Sus scrofa, LLC-PK1, 72 h; how it was run: as §3
[11] = Cytotoxicity against P-gp-negative human KB-3-1 cells after 72 hrs by MTT assay in presence of 100 nM TQR; conditions: KB 3-1, 72 h
[12] = Selectivity ratio of IC50 for pig LLC-PK1 cells transfected with empty vector to IC50 for pig LLC-PK1 cells; format: ADME, cell-based, Sus scrofa; conditions: read-out: Ratio IC50; how it was run: as §2

| SMILES | IC50 [1] | IC50 [2] | Ratio IC50 [3] | also measured |
| --- | --- | --- | --- | --- |
| O=C1Nc2ccccc2/C1=N/NC(=S)Nc1c(F)cc(F)cc1F | 7.28 µM | 38.4 µM | 5.3 | – |
| O=C1Nc2ccccc2/C1=N/NC(=S)NC1CCCCC1 | 4.38 µM | 9.14 µM | 2.1 | – |
| O=C1Nc2ccccc2/C1=N/NC(=S)Nc1ccccc1 | 1.47 µM | 3.53 µM | 2.4 | – |
| CC(C)c1ccc(NC(=S)N/N=C2\C(=O)Nc3ccccc32)cc1 | 1.09 µM | 9.11 µM | 8.4 | – |
| CNC(=S)N/N=C1\C(=O)Nc2ccccc21 | 19.4 µM | 35.3 µM | 1.8 | – |
| CC(C)(C)c1ccc(NC(=S)N/N=C2\C(=O)Nc3ccccc32)cc1 | 0.71 µM | 8.13 µM | 14.8 | Activity (NCI-H460 [4]): Active; IC50 (LLC-PK1 [5]): 29.3 µM; Activity (KB-V1): Active; IC50 [6]: 6.5 µM; Activity (NCI-H460 [7]): Active; IC50 [8]: 8.41 µM; solubility [9]: 0.8 µg/mL (≈ 2.27 µM); IC50 (LLC-PK1 [10]): 2.89 µM; IC50 [11]: 14.3 µM; selectivity ratio [12]: 10.1 |
| O=C1Nc2ccccc2/C1=N/NC(=S)Nc1ccc(Cl)cc1 | 4.99 µM | 13.4 µM | 2.7 | – |
| O=C1Nc2ccccc2/C1=N/NC(=S)Nc1ccc(C(F)(F)F)cc1 | 2.1 µM | 8.59 µM | 4.1 | – |
| O=C1Nc2ccccc2/C1=N/NC(=S)Nc1cccc2ccccc12 | 2.21 µM | 5.12 µM | 2.3 | – |
| CCc1ccc(NC(=S)N/N=C2\C(=O)Nc3ccccc32)cc1 | 1.34 µM | 4.05 µM | 3 | – |
| O=C1Nc2ccccc2/C1=N/NC(=S)Nc1ccccc1Cl | 1.17 µM | 2.22 µM | 1.9 | – |
| O=C1Nc2ccccc2/C1=N/NC(=S)Nc1cccc(Cl)c1 | 0.64 µM | 1.87 µM | 2.9 | – |
| CC(C)NC(=S)N/N=C1\C(=O)Nc2ccccc21 | 10.2 µM | 39.3 µM | 3.8 | – |
| CN(C)c1ccc(NC(=S)N/N=C2\C(=O)Nc3ccccc32)cc1 | 2.32 µM | 6.95 µM | 3 | – |
| O=C1Nc2ccccc2/C1=N/NC(=S)Nc1ccc2c(c1)CCC2 | 2.85 µM | 5.8 µM | 2 | – |
| CCCC1CCC(c2ccc(NC(=S)N/N=C3\C(=O)Nc4ccccc43)cc2)CC1 (stereo not drawn) | 11 µM | 17.5 µM | 1.6 | – |
